The nature of assay [1]: reduced viability of SK-BR-3 breast cancer cells – cell-based, 24 h, human, pilot screen (AID 572;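 active = viability at or below 10% of carrier control in both of two separate runs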;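 note: compound exposure lasted between 18 and 24 h rather than exactly 24 h; 100% = carrier-treated control wells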). The note with it: SK-BR-3 viability, CellTiter-Glo luminescence, at 10 µM, stronger effect = lower value.
Assay [2] is described as follows: HUVEC growth inhibition – cell-based, human, primary screen (AID 575).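 Note: 100% = median of untreated cell wells with 0.1% DMSO on each plate.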 The note with it: HUVEC proliferation, CellTiter-Glo luminescence, 72 h; at 10 µM; stronger effect = lower value. An outline of the steps:
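Test system: primary human umbilical vein endothelial cells. Quantity: 1250 cells/well. Compound: single 10 µM dose, 0.1% DMSO, from 5x medium stock. Timing: 72 h treatment at 37 °C. Detection: ATP-based CellTiter-Glo luminescent read. Benchmarks: vehicle and MePR control wells. Format: 384-well plates coated with collagen.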
For orientation: In ATP-based viability assays light output follows the ATP content of the culture.

The nature of assay [3]: H69AR cell proliferation blockers – human, duplicate replicates, primary screen (AID 580;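 active = viability at or under a set limit in both replicates, limit being median viability minus 3 SD, cut at about 48% in these data, passing the limit was not always enough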;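 note: 100% = mean luminescence of untreated wells and 0% = no signal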). Conditions: H69AR lung tumor cells viability, ATP luminescence, 72 h; at 10 µM; stronger effect = lower value.
The nature of assay [4]: MRP1 drug-resistance reversers in H69AR cells – cell-based, doxorubicin co-treatment, pilot screen (AID 601;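 active = viability loss from added drug above about 55%, and viability with drug at most 40%, in both replicates, limit read from the data, passing the limit was not always enough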). Conditions: CellTiter-Glo, 72 h, at 10 µM; for differential viability (reversal): stronger effect = higher value.
The nature of assay [5]: yeast transport mutant growth inhibition pilot in 384-well plates, post-Golgi transport modulator project (AID 636; in the data active = inhibition above about 31%). The note with it: absorbance 615 nm, about 18 h, stronger effect = higher value.
Assay [6] in a line: growth suppression of yeast trafficking mutant, preliminary HTS, modulators of trafficking downstream of Golgi apparatus project, 1536-format plate, OD 615 nm (AID 637; in the data active = inhibition above about 30%). The note with it: yeast transport mutant growth, absorbance 615 nm, 18 h; stronger effect = higher value.
Setting [7] is: H69AR cells + 2 uM doxorubicin, measured here: viability with 2 uM doxorubicin, stronger effect = lower value.
Setting [8] is: H69AR cells, compound alone cytotoxicity.

The record followed here is PubChem BioAssay.

Activity calls are given as the source filed them.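 Rule for the calls, unless noted: active = viability at or below 30% in both replicate assays; inconclusive = viability at or below 30% in just one of the two assays; inactive = the rest.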

As usually defined, the viability is a read-out of living cells in per cent, often relative to untreated cells. The inhibition is the relative decrease from the control value, in per cent. For `CCOC(=O)c1ccc(NC(=O)CSC2=NC(=O)C(CC)C(=O)N2)cc1` (centres undefined), the viability in assay [1] is 94% (inactive); in assay [2] it was 65.8% (inactive); in assay [3] it was 105% (inactive); in assay [4] (setting [7]), 83.3%; in assay [4] (setting [8]), 105%. Besides, the differential viability (reversal) in assay [4] (H69AR cells + 2 uM doxorubicin) is 22.1% (inactive). Also, the inhibition in assay [5] was 0.78% (inactive); in assay [6], -2.3% (inactive).

Turning to `CCc1nnc(NC(=O)CSc2nnc3ncccn23)s1`, the viability in assay [1] is 91% (inactive); in assay [2], 108% (inactive); in assay [3], 95.5% (inactive); in assay [4] (setting [7]), 98.7%; in assay [4] (setting [8]), 95.5%. Also, the differential viability (reversal) in assay [4] (H69AR cells + 2 uM doxorubicin) is -3.16% (inactive). For the same molecule, the inhibition was -5.07% (inactive) in assay [5] and 3.27% (inactive) in assay [6].

As for `COc1ccccc1OCCOCCn1cnc2ccccc2c1=O`, the viability in assay [1] is 87% (inactive); in assay [2], 93.8% (inactive); in assay [3], 87.7% (inactive); in assay [4] (setting [7]), 91.1%; in assay [4] (setting [8]), 87.7%. Besides, the differential viability (reversal) in assay [4] (H69AR cells + 2 uM doxorubicin) is -3.44% (inactive). The values for the inhibition in assay [5] and in assay [6] were -5.75% (inactive) and 0.97% (inactive), respectively.

For `Cc1c(NC(=O)C(C)OC(=O)c2cc3c4ccccc4n(C)c3s2)c(=O)n(-c2ccccc2)n1C` (centres undefined), the viability in assay [1] is 94% (inactive); in assay [2] it was 80.8% (inactive); in assay [3] it was 78.4% (inactive); in assay [4] (setting [7]) it was 88.4%; in assay [4] (setting [8]) it was 78.4%. Further, the differential viability (reversal) in assay [4] (H69AR cells + 2 uM doxorubicin) is -10% (inactive). Besides, the values for the inhibition in assay [5] and in assay [6] were -11.4% (inactive) and 1.13% (inactive), respectively.

Take `CCOC(=O)C1CCN(C(=O)CCCCn2c(=O)[nH]c3ccccc3c2=O)CC1`: the viability in assay [1] was 90% (inactive); in assay [2], 114% (inactive); in assay [3], 101% (inactive); in assay [4] (setting [7]), 94.9%; in assay [4] (setting [8]), 101%. Further, the differential viability (reversal) in assay [4] (H69AR cells + 2 uM doxorubicin) was 6.14% (inactive). The results for the inhibition in assay [5] and in assay [6] were 3.77% (inactive) and 2.62% (inactive), respectively.

Take `COc1cccc(NC(=O)c2ccccc2NS(C)(=O)=O)c1`: the viability in assay [1] was 86% (inactive); in assay [2], 91.8% (inactive); in assay [3], 91.9% (inactive); in assay [4] (setting [7]) it was 87.5%; in assay [4] (setting [8]), 91.9%. The differential viability (reversal) in assay [4] (H69AR cells + 2 uM doxorubicin) was 4.45% (inactive). The inhibition in assay [5] is -5.89% (inactive); in assay [6], -3.45% (inactive).

Consider `CC1(C)Cc2c(c(=S)nc(-c3ccccc3)n2CCO)CO1`, for which the viability is 111% (inactive) in assay [1]; 106% (inactive) in assay [2]; 87.6% (inactive) in assay [3]; 91.9% in assay [4] (setting [7]); 87.6% in assay [4] (setting [8]). Besides, in assay [4] (H69AR cells + 2 uM doxorubicin), the differential viability (reversal) is -4.25% (inactive). Moreover, the figures for the inhibition in assay [5] and in assay [6] were -1.43% (inactive) and -6.72% (inactive), respectively.

As for `Cc1ccc(N2CCN(c3ccc(C)cc3)C(CC(=O)O)C2=O)cc1` (centres undefined), the viability was 92% (inactive) in assay [1]; 98.2% (inactive) in assay [2]; 97.4% (inactive) in assay [3]; 93.2% in assay [4] (setting [7]); 97.4% in assay [4] (setting [8]). Further, the differential viability (reversal) in assay [4] (H69AR cells + 2 uM doxorubicin) was 4.25% (inactive). Also, the inhibition in assay [5] is -5.89% (inactive); in assay [6] it was -3.23% (inactive).

On to `Cc1ccc2c(c1)C(O)(CC(=O)c1ccc3c(c1)OCO3)C(=O)N2` (centres undefined), for which the viability in assay [1] was 78% (inactive); in assay [2] it was 92.3% (inactive); in assay [3], 94.3% (inactive); in assay [4] (setting [7]) it was 86.2%; in assay [4] (setting [8]) it was 94.3%. Moreover, the differential viability (reversal) in assay [4] (H69AR cells + 2 uM doxorubicin) was 8.13% (inactive). Further, the inhibition was -4.11% (inactive) in assay [5] and -7.58% (inactive) in assay [6].

Turning to `COc1ccccc1CN1CC(C(=O)NCc2cccnc2)CC1=O` (centres undefined), the viability was 134% (inactive) in assay [1]; 95.5% (inactive) in assay [2]; 91.5% (inactive) in assay [3]; 89.2% in assay [4] (setting [7]); 91.5% in assay [4] (setting [8]). The differential viability (reversal) in assay [4] (H69AR cells + 2 uM doxorubicin) was 2.3% (inactive). The inhibition in assay [5] was -2.99% (inactive); in assay [6] it was 3.77% (inactive).

Take `COc1ccc(-n2c(SCC(N)=O)nc3sc4c(c3c2=O)CCN(C)C4)cc1`: the viability in assay [1] was 126% (inactive); in assay [2], 93.5% (inactive); in assay [3] it was 101% (inactive); in assay [4] (setting [7]), 111%; in assay [4] (setting [8]) it was 101%. Further, in assay [4] (H69AR cells + 2 uM doxorubicin), the differential viability (reversal) is -9.52% (inactive). In addition, the inhibition is 6.16% (inactive) in assay [5] and -1.94% (inactive) in assay [6].

Regarding `COC(=O)c1sc(S(=O)(=O)N2CCN(c3ccccc3)CC2)c(C(=O)OC)c1C`, the viability in assay [1] was 69% (inactive); in assay [2], 96.1% (inactive); in assay [3] it was 85.6% (inactive); in assay [4] (setting [7]) it was 87.5%; in assay [4] (setting [8]) it was 85.6%. Further, the differential viability (reversal) in assay [4] (H69AR cells + 2 uM doxorubicin) is -1.87% (inactive). Further, the inhibition in assay [5] is -8.63% (inactive); in assay [6], 4% (inactive).

With `COc1ccc(N=C2C(=O)Nc3ccccc32)cc1`, the viability in assay [1] is 103% (inactive); in assay [2], 66.7% (inactive); in assay [3], 75.4% (inactive); in assay [4] (setting [7]), 79.5%; in assay [4] (setting [8]), 75.4%. The differential viability (reversal) in assay [4] (H69AR cells + 2 uM doxorubicin) was -4.16% (inactive). The inhibition is -0.4% (inactive) in assay [5] and -1.45% (inactive) in assay [6].

For `COc1ccc(N2CCN(C(=O)Cc3ccc(-n4c(=O)[nH]c5ccccc5c4=O)cc3)CC2)cc1`, the viability in assay [1] was 103% (inactive); in assay [2], 75.8% (inactive); in assay [3] it was 94.7% (inactive); in assay [4] (setting [7]) it was 91.5%; in assay [4] (setting [8]), 94.7%. In assay [4] (H69AR cells + 2 uM doxorubicin), the differential viability (reversal) is 3.2% (inactive). For the same molecule, the inhibition in assay [5] is 0.26% (inactive); in assay [6] it was -3.11% (inactive).

With `CC(=O)c1c(C)nn(C(C)CC(=O)O)c1C` (centres undefined), the viability is 113% (inactive) in assay [1]; 97.8% (inactive) in assay [2]; 97.5% (inactive) in assay [3]; 89.3% in assay [4] (setting [7]); 97.5% in assay [4] (setting [8]). For the same molecule, the differential viability (reversal) in assay [4] (H69AR cells + 2 uM doxorubicin) is 8.11% (inactive). In addition, the inhibition in assay [5] is -1.95% (inactive); in assay [6], -4.75% (inactive).

Take `COc1ccc(-c2ccc(=O)n(Cc3cc(=O)n4ccccc4n3)n2)cc1`: the viability was 102% (inactive) in assay [1]; 107% (inactive) in assay [2]; 97% (inactive) in assay [3]; 91.1% in assay [4] (setting [7]); 97% in assay [4] (setting [8]). For the same molecule, the differential viability (reversal) in assay [4] (H69AR cells + 2 uM doxorubicin) is 5.91% (inactive). Moreover, the inhibition is -3.38% (inactive) in assay [5] and 4.36% (inactive) in assay [6].

As for `COC(=O)C1=C(C)N(Cc2ccco2)C(=O)C1`, the viability in assay [1] was 96% (inactive); in assay [2] it was 103% (inactive); in assay [3], 96.1% (inactive); in assay [4] (setting [7]), 90.7%; in assay [4] (setting [8]) it was 96.1%. In addition, in assay [4] (H69AR cells + 2 uM doxorubicin), the differential viability (reversal) is 5.42% (inactive). Moreover, the figures for the inhibition in assay [5] and in assay [6] were -7.53% (inactive) and 5.82% (inactive), respectively.

As to `CCOC(=O)C(C(C)=O)c1nc(C)nc2c1nnn2Cc1ccccc1Cl` (centres undefined), the viability in assay [1] is 58% (inactive); in assay [2], 71.7% (inactive); in assay [3], 79.4% (inactive); in assay [4] (setting [7]) it was 89.1%; in assay [4] (setting [8]) it was 79.4%. Besides, in assay [4] (H69AR cells + 2 uM doxorubicin), the differential viability (reversal) is -9.73% (inactive). Further, the inhibition in assay [5] was 1.08% (inactive); in assay [6] it was -2.18% (inactive).
